Measurements taken from ChEMBL document CHEMBL5303300, “EUbOPEN Chemogenomics Library - Multiplex” (2023).
Values joined by “and” are separate entries in the source; they are usually repeats but may differ in a detail not shown here. Equal entries are not always repeated.

Columns and labels:
Assay type in all cases: toxicity, cell-based
[1] = system: Fibroblast; assay: Multiplex assay against human fibroblast; settings: number of replicates 2
Summary of the method: (§1)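 On a CQ1 microscope at 37°C and 5% CO2, live cells were imaged after compound addition. They had been stained at seeding with Hoechst33342, BioTracker Green Microtubule Cytoskeleton Dye, MitoTracker Red and Annexin V Alexa Fluor 680. CellPathfinder machine-learning gating assigned cells to Hoechst high-intensity objects or normal cells, normal cells to healthy, pyknosed or fragmented nuclei, and pyknosed cells to mitotic or apoptotic. Tubulin, mitochondrial-mass and membrane-permeability phenotypes are per cents of healthy-nucleus cells.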

[2] = system: HEK-293T; assay: Multiplex assay against HEK293T; settings: human, number of replicates 2; summary of the method: as §1
[3] = system: U2OS; assay: Multiplex assay against U2OS; settings: human, number of replicates 2; summary of the method: as §1
[4] = 12 h, 1 µM, compound concentration 1 uM
[5] = 12 h, 10 µM, compound concentration 10 uM
[6] = 24 h, 1 µM, compound concentration 1 uM
[7] = 24 h, 10 µM, compound concentration 10 uM
[8] = 48 h, 1 µM, compound concentration 1 uM
[9] = 48 h, 10 µM, compound concentration 10 uM

## CN1CCN(c2ccc(-n3cc(-c4ccncc4OCC4CCNCC4)cn3)cc2)CC1
[1]; [4]
  Population Apoptotic (%): 44%
  Population Fragmented Nuclei (%): 13% and 12%
  Population Healthy Nuclei (%): 58% and 71%
  Population Hoechst High Intensity Objects (%): 0%
  Population Membrane Permeable-Phenotype (%): 3% and 8%
  Population Mitochondria Different-Phenotype (%): 2% and 0%
  Population Mitotic Cells (%): 55%
  Population Normal (%): 100%
  Population Pyknosed Nuclei (%): 27% and 16%
  Population Tubulin-Different-Phenotype (%): 15% and 14%
  Total Cell Count: 131 and 173
[1]; [5]
  Population Apoptotic (%): 38% and 75%
  Population Fragmented Nuclei (%): 13% and 25%
  Population Healthy Nuclei (%): 72% and 63%
  Population Hoechst High Intensity Objects (%): 0%
  Population Membrane Permeable-Phenotype (%): 2% and 4%
  Population Mitochondria Different-Phenotype (%): 1% and 3%
  Population Mitotic Cells (%): 61% and 25%
  Population Normal (%): 100%
  Population Pyknosed Nuclei (%): 14% and 10%
  Population Tubulin-Different-Phenotype (%): 34% and 31%
  Total Cell Count: 179 and 182
[1]; [6]
  Population Apoptotic (%): 56% and 48%
  Population Fragmented Nuclei (%): 13% and 14%
  Population Healthy Nuclei (%): 58% and 68%
  Population Hoechst High Intensity Objects (%): 0%
  Population Membrane Permeable-Phenotype (%): 7% and 9%
  Population Mitochondria Different-Phenotype (%): 2% and 1%
  Population Mitotic Cells (%): 43% and 51%
  Population Normal (%): 100%
  Population Pyknosed Nuclei (%): 28% and 17%
  Population Tubulin-Different-Phenotype (%): 17% and 13%
  Total Cell Count: 131 and 178
[1]; [7]
  Population Apoptotic (%): 39% and 47%
  Population Fragmented Nuclei (%): 20% and 26%
  Population Healthy Nuclei (%): 65% and 61%
  Population Hoechst High Intensity Objects (%): 0%
  Population Membrane Permeable-Phenotype (%): 8% and 5%
  Population Mitochondria Different-Phenotype (%): 7% and 13%
  Population Mitotic Cells (%): 60% and 52%
  Population Normal (%): 100%
  Population Pyknosed Nuclei (%): 14% and 11%
  Population Tubulin-Different-Phenotype (%): 52% and 44%
  Total Cell Count: 189 and 192
[1]; [8]
  Population Apoptotic (%): 75% and 66%
  Population Fragmented Nuclei (%): 21% and 16%
  Population Healthy Nuclei (%): 61% and 72%
  Population Hoechst High Intensity Objects (%): 0%
  Population Membrane Permeable-Phenotype (%): 10% and 4%
  Population Mitochondria Different-Phenotype (%): 1% and 0%
  Population Mitotic Cells (%): 25% and 33%
  Population Normal (%): 100%
  Population Pyknosed Nuclei (%): 16% and 10%
  Population Tubulin-Different-Phenotype (%): 17% and 10%
  Total Cell Count: 142 and 191
[1]; [9]
  Population Apoptotic (%): 76% and 73%
  Population Fragmented Nuclei (%): 31% and 30%
  Population Healthy Nuclei (%): 54% and 61%
  Population Hoechst High Intensity Objects (%): 0%
  Population Membrane Permeable-Phenotype (%): 2% and 4%
  Population Mitochondria Different-Phenotype (%): 11% and 13%
  Population Mitotic Cells (%): 23% and 26%
  Population Normal (%): 99% and 100%
  Population Pyknosed Nuclei (%): 14% and 7%
  Population Tubulin-Different-Phenotype (%): 59% and 48%
  Total Cell Count: 212 and 189
[2]; [4]
  Population Apoptotic (%): 50% and 48%
  Population Fragmented Nuclei (%): 4% and 3%
  Population Healthy Nuclei (%): 86% and 85%
  Population Hoechst High Intensity Objects (%): 7% and 5%
  Population Membrane Permeable-Phenotype (%): 4% and 2%
  Population Mitochondria Different-Phenotype (%): 9% and 10%
  Population Mitotic Cells (%): 50% and 51%
  Population Normal (%): 92% and 94%
  Population Pyknosed Nuclei (%): 9% and 11%
  Population Tubulin-Different-Phenotype (%): 38%
  Total Cell Count: 587 and 556
[2]; [5]
  Population Apoptotic (%): 88% and 66%
  Population Fragmented Nuclei (%): 1%
  Population Healthy Nuclei (%): 94% and 95%
  Population Hoechst High Intensity Objects (%): 3% and 5%
  Population Membrane Permeable-Phenotype (%): 4% and 6%
  Population Mitochondria Different-Phenotype (%): 28% and 17%
  Population Mitotic Cells (%): 11% and 33%
  Population Normal (%): 96% and 94%
  Population Pyknosed Nuclei (%): 3% and 2%
  Population Tubulin-Different-Phenotype (%): 71% and 76%
  Total Cell Count: 452 and 604
[2]; [6]
  Population Apoptotic (%): 29% and 50%
  Population Fragmented Nuclei (%): 6% and 7%
  Population Healthy Nuclei (%): 84% and 83%
  Population Hoechst High Intensity Objects (%): 8% and 7%
  Population Membrane Permeable-Phenotype (%): 3% and 1%
  Population Mitochondria Different-Phenotype (%): 2% and 6%
  Population Mitotic Cells (%): 70% and 50%
  Population Normal (%): 91% and 92%
  Population Pyknosed Nuclei (%): 8% and 9%
  Population Tubulin-Different-Phenotype (%): 18% and 21%
  Total Cell Count: 857 and 751
[2]; [7]
  Population Apoptotic (%): 66% and 54%
  Population Fragmented Nuclei (%): 4% and 3%
  Population Healthy Nuclei (%): 93% and 94%
  Population Hoechst High Intensity Objects (%): 7% and 6%
  Population Membrane Permeable-Phenotype (%): 6% and 8%
  Population Mitochondria Different-Phenotype (%): 20% and 11%
  Population Mitotic Cells (%): 33% and 45%
  Population Normal (%): 92% and 93%
  Population Pyknosed Nuclei (%): 1%
  Population Tubulin-Different-Phenotype (%): 75% and 80%
  Total Cell Count: 463 and 591
[2]; [8]
  Population Apoptotic (%): 11% and 20%
  Population Fragmented Nuclei (%): 16% and 11%
  Population Healthy Nuclei (%): 79% and 85%
  Population Hoechst High Intensity Objects (%): 10% and 9%
  Population Membrane Permeable-Phenotype (%): 3%
  Population Mitochondria Different-Phenotype (%): 0% and 2%
  Population Mitotic Cells (%): 88% and 80%
  Population Normal (%): 89% and 90%
  Population Pyknosed Nuclei (%): 4% and 3%
  Population Tubulin-Different-Phenotype (%): 7% and 11%
  Total Cell Count: 1935 and 1522
[2]; [9]
  Population Apoptotic (%): 81% and 57%
  Population Fragmented Nuclei (%): 11% and 10%
  Population Healthy Nuclei (%): 86% and 85%
  Population Hoechst High Intensity Objects (%): 9%
  Population Membrane Permeable-Phenotype (%): 4%
  Population Mitochondria Different-Phenotype (%): 6% and 10%
  Population Mitotic Cells (%): 18% and 42%
  Population Normal (%): 90%
  Population Pyknosed Nuclei (%): 1% and 3%
  Population Tubulin-Different-Phenotype (%): 56% and 45%
  Total Cell Count: 617 and 528
[3]; [4]
  Population Apoptotic (%): 100% and 71%
  Population Healthy Nuclei (%): 63% and 82%
  Population Hoechst High Intensity Objects (%): 0%
  Population Membrane Permeable-Phenotype (%): 6% and 1%
  Population Mitochondria Different-Phenotype (%): 3% and 2%
  Population Normal (%): 100%
  Population Pyknosed Nuclei (%): 2% and 10%
  Population Tubulin-Different-Phenotype (%): 75% and 77%
[3]; [5]
  Population Apoptotic (%): 80%
  Population Healthy Nuclei (%): 48% and 67%
  Population Hoechst High Intensity Objects (%): 1% and 0%
  Population Membrane Permeable-Phenotype (%): 0% and 5%
  Population Mitochondria Different-Phenotype (%): 7% and 16%
  Population Mitotic Cells (%): 20% and 19%
  Population Normal (%): 98% and 99%
  Population Pyknosed Nuclei (%): 17% and 22%
  Population Tubulin-Different-Phenotype (%): 21% and 36%
[3]; [6]
  Population Apoptotic (%): 100% and 78%
  Population Healthy Nuclei (%): 69% and 84%
  Population Hoechst High Intensity Objects (%): 0%
  Population Membrane Permeable-Phenotype (%): 4% and 1%
  Population Mitochondria Different-Phenotype (%): 2% and 1%
  Population Mitotic Cells (%): 0% and 21%
  Population Normal (%): 100%
  Population Pyknosed Nuclei (%): 3% and 11%
  Population Tubulin-Different-Phenotype (%): 72% and 85%
[3]; [7]
  Population Apoptotic (%): 76% and 88%
  Population Fragmented Nuclei (%): 34% and 12%
  Population Healthy Nuclei (%): 25% and 32%
  Population Hoechst High Intensity Objects (%): 1% and 0%
  Population Membrane Permeable-Phenotype (%): 6% and 8%
  Population Mitochondria Different-Phenotype (%): 18% and 26%
  Population Mitotic Cells (%): 24% and 11%
  Population Normal (%): 98% and 100%
  Population Pyknosed Nuclei (%): 39% and 55%
  Population Tubulin-Different-Phenotype (%): 31% and 48%
[3]; [8]
  Population Apoptotic (%): 54% and 86%
  Population Healthy Nuclei (%): 51% and 86%
  Population Hoechst High Intensity Objects (%): 0%
  Population Membrane Permeable-Phenotype (%): 5% and 0%
  Population Mitochondria Different-Phenotype (%): 1%
  Population Normal (%): 100%
  Population Pyknosed Nuclei (%): 10% and 9%
  Population Tubulin-Different-Phenotype (%): 78% and 88%
[3]; [9]
  Population Apoptotic (%): 90%
  Population Healthy Nuclei (%): 13% and 21%
  Population Hoechst High Intensity Objects (%): 0% and 1%
  Population Membrane Permeable-Phenotype (%): 55% and 60%
  Population Mitochondria Different-Phenotype (%): 55% and 60%
  Population Mitotic Cells (%): 9%
  Population Normal (%): 100% and 98%
  Population Pyknosed Nuclei (%): 44% and 69%
  Population Tubulin-Different-Phenotype (%): 88% and 65%
  Total Cell Count: 69 and 181
